Results: ChEMBL document CHEMBL1671864, “First assessment in humans of the safety, tolerability, pharmacokinetics, and ex vivo pharmacodynamic antimalarial activity of the new artemisinin derivative artemisone” (Antimicrob Agents Chemother, 2008)
Values after ≈ are worked out from the molar mass of the structure shown.

What was measured:
Plasma [1] = experiment: Ratio of AUC (0 to infinity) for metabolite BAY 78-1789 to AUC (0 to infinity) for compound in healthy human plasma at 80 mg, po administered as single dose for 3 days measured after 1 day; assay type: ADME, organism-based; conditions: in vivo, 24 h
Summary of the method: (§1)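 Healthy Caucasian men (8 active, 4 placebo per dose) dosed with tablets daily for 3 days after 10-h fast. Plasma sampled 0.25–14 h after first and last doses. Parent and metabolites M1–M3 measured by LC/MS-MS (200 µl plasma). Metabolic ratio is metabolite AUC0-∞ divided by parent AUC0-∞ (log-linear trapezoidal, extrapolated by last concentration/kel). First vs third dose compared by paired t test.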

Plasma [2] = experiment: AUC in healthy human plasma assessed as metabolite BAY 78-1789 AUC at 40 mg, po administered as two 20 mg immediate release tablets daily for 3 days during 10 hrs overnight fasting state measured after 1 day; assay type: ADME, organism-based; parameters: time < 10 hr, dose 40 mg, route oral; conditions: in vivo
Summary of the method: (§2)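 Healthy Caucasian male volunteers took 40 mg (two 20-mg IR tablets) or 80 mg (four tablets) orally once daily for 3 days, with 240 ml water after a 10-h fast. Plasma was sampled predose to 14 h after the first and last doses. M1/M2/M3 were quantified by LC/MS-MS MRM against a D4-labelled internal standard. Cmax was read from observed data and AUC by log-linear trapezoidal rule, noncompartmental, geometric means.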

Plasma [3] = experiment: AUC in healthy human plasma assessed as metabolite BAY 78-1789 AUC at 80 mg, po administered as four 20 mg immediate release tablets daily for 3 days during 10 hrs overnight fasting state measured after 3 day; assay type: ADME, organism-based; parameters: dose 80 mg, time < 10 hr, route oral; conditions: in vivo; summary of the method: as §2
Plasma [4] = experiment: Cmax in healthy human plasma assessed as metabolite BAY 78-1789 Cmax at 40 mg, po administered as two 20 mg immediate release tablets daily for 3 days during 10 hrs overnight fasting state measured after 3 day; assay type: ADME, organism-based; parameters: dose 40 mg, route oral; conditions: in vivo, 72 h
Summary of the method: (§3)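 Healthy Caucasian males took tablets once daily for 3 days with 240 ml water after a 10-h fast. Heparinised blood was drawn predose and at 0.25–14 h after the first and last doses. Plasma parent drug and metabolites M1–M3 were measured by LC/MS-MS (MRM, deuterated internal standard). Noncompartmental analysis gave Cmax observed, t1/2 = 0.693/kel and MRT = AUMC/AUC. Values are geometric means.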

Plasma [5] = experiment: Half life in healthy human plasma assessed as metabolite BAY 78-1789 Half life at 40 mg, po administered as two 20 mg immediate release tablets daily for 3 days during 10 hrs overnight fasting state measured after 1 day; assay type: ADME, organism-based; conditions: in vivo, 24 h; summary of the method: as §3
Plasma [6] = experiment: Tmax in healthy human plasma assessed as metabolite BAY 78-1789 Tmax at 40 mg, po administered as two 20 mg immediate release tablets daily for 3 days during 10 hrs overnight fasting state measured after 1 day; assay type: ADME, organism-based; conditions: in vivo, 24 h
Summary of the method: (§4)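 Healthy Caucasian men (8 active, 4 placebo per dose) dosed with tablets daily for 3 days after 10-h fast. Lithium-heparin plasma sampled predose and 0.25–14 h after day-1 and day-3 doses, stored frozen. Parent and M1–M3 quantified by LC/MS-MS in positive-ion MRM. Tmax taken directly from observed individual data.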

Plasma [7] = experiment: Cmax in healthy human plasma assessed as metabolite BAY 78-1789 Cmax at 80 mg, po administered as single ascending doses during 10 hrs overnight fasting state; assay type: ADME, organism-based; parameters: dose 80 mg, route oral; conditions: in vivo
Summary of the method: (§5)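 Healthy Caucasian male volunteers, single oral dose with 240 ml water after a 10-h overnight fast. Heparinised venous blood was drawn predose and at 0.25–14 h. Plasma was stored frozen. Parent drug and metabolites M1–M3 were measured by LC/MS-MS (MRM, deuterated internal standard). Noncompartmental analysis gave Cmax observed, t1/2 = 0.693/kel (terminal regression) and MRT = AUMC/AUC. Values are geometric means.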

Plasma [8] = experiment: Half-life in healthy human plasma assessed as metabolite BAY 78-1789 half-life at 80 mg, po administered as single ascending doses during 10 hrs overnight fasting state; assay type: ADME, organism-based; conditions: in vivo; summary of the method: as §5
Plasma [9] = experiment: Cmax in healthy human plasma assessed as metabolite BAY 78-1789 Cmax at 80 mg, po administered as four 20 mg immediate release tablets daily for 3 days during 10 hrs overnight fasting state measured after 3 day; assay type: ADME, organism-based; parameters: dose 80 mg, route oral; conditions: in vivo, 72 h; summary of the method: as §3
Plasma [10] = experiment: Tmax in healthy human plasma assessed as metabolite BAY 78-1789 Tmax at 80 mg, po administered as four 20 mg immediate release tablets daily for 3 days during 10 hrs overnight fasting state measured after 3 day; assay type: ADME, organism-based; conditions: in vivo, 72 h; summary of the method: as §4
Plasma [11] = experiment: Tmax in healthy human plasma assessed as metabolite BAY 78-1789 Tmax at 80 mg, po administered as four 20 mg immediate release tablets daily for 3 days during 10 hrs overnight fasting state measured after 1 day; assay type: ADME, organism-based; conditions: in vivo, 24 h; summary of the method: as §4
Plasma [12] = experiment: Ratio of AUC (0 to infinity) for metabolite BAY 78-1789 to AUC (0 to infinity) for compound in healthy human plasma at 80 mg, po administered as single dose for 3 days measured after 3 days; assay type: ADME, organism-based; conditions: in vivo, 72 h; summary of the method: as §1
Plasma [13] = experiment: Half life in healthy human plasma assessed as metabolite BAY 78-1789 Half life at 80 mg, po administered as four 20 mg immediate release tablets daily for 3 days during 10 hrs overnight fasting state measured after 3 day; assay type: ADME, organism-based; conditions: in vivo, 72 h; summary of the method: as §3
Plasmodium falciparum = experiment: Antimalarial activity against Plasmodium falciparum K1 in human plasma assessed as inhibition of hypoxanthine uptake by intraerythrocytic malaria parasites by hypoxanthine incorporation assay; assay type: functional, organism-based
Summary of the method: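 K1 or TM90-C2A parasites were sorbitol-synchronized and cultured in RPMI 1640. Drug was diluted in drug-free human serum (0.04–40 ng/ml) or subject plasma was diluted twofold (8–8,192). Parasites were added at 2% hematocrit, 1% parasitemia (>95% rings), and [3H]hypoxanthine uptake was measured over 48 h. IC50 or ID50 came from concentration or dilution-response curves. Equivalent concentration = ID50 × IC50.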

Plasma [14] = experiment: Half life in healthy human plasma assessed as metabolite BAY 78-1789 Half life at 80 mg, po administered as four 20 mg immediate release tablets daily for 3 days during 10 hrs overnight fasting state measured after 1 day; assay type: ADME, organism-based; conditions: in vivo; summary of the method: as §3
Plasma [15] = experiment: AUC in healthy human plasma assessed as metabolite BAY 78-1789 AUC at 80 mg, po administered as four 20 mg immediate release tablets daily for 3 days during 10 hrs overnight fasting state measured after 1 day; assay type: ADME, organism-based; parameters: dose 80 mg, time < 10 hr, route oral; conditions: in vivo; summary of the method: as §2
Plasma [16] = experiment: AUC (0 to infinity) in healthy human plasma assessed as metabolite BAY 78-1789 AUC (0 to infinity) at 80 mg, po administered as single ascending doses during 10 hrs overnight fasting state; assay type: ADME, organism-based; parameters: dose 80 mg, time infinity, route oral; conditions: in vivo
Summary of the method: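 Healthy Caucasian male volunteers, single oral dose of 80 mg as four 20-mg immediate-release tablets, taken with 240 ml water after a 10-h overnight fast. Lithium-heparin venous blood was drawn predose and at 0.25–14 h, and plasma was stored frozen. Metabolites M1/M2/M3 were measured by LC/MS-MS (positive-ion MRM, deuterated internal standard). Noncompartmental analysis, AUC by log-linear trapezoidal rule extrapolated to infinity (Clast/kel), geometric means.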

Plasma [17] = experiment: Cmax in healthy human plasma assessed as metabolite BAY 78-1789 Cmax at 40 mg, po administered as two 20 mg immediate release tablets daily for 3 days during 10 hrs overnight fasting state measured after 1 day; assay type: ADME, organism-based; parameters: dose 40 mg, route oral; conditions: in vivo, 24 h; summary of the method: as §3
Plasma [18] = experiment: Cmax in healthy human plasma assessed as metabolite BAY 78-1789 Cmax at 80 mg, po administered as four 20 mg immediate release tablets daily for 3 days during 10 hrs overnight fasting state measured after 1 day; assay type: ADME, organism-based; parameters: dose 80 mg, route oral; conditions: in vivo, 24 h; summary of the method: as §3
Plasma [19] = experiment: Ratio of AUC (0 to infinity) for metabolite BAY 78-1789 to AUC (0 to infinity) for compound in healthy human plasma at 40 mg, po administered as single dose for 3 days measured after 3 days; assay type: ADME, organism-based; conditions: in vivo, 72 h; summary of the method: as §1
Plasma [20] = experiment: Tmax in healthy human plasma assessed as metabolite BAY 78-1789 Tmax at 40 mg, po administered as two 20 mg immediate release tablets daily for 3 days during 10 hrs overnight fasting state measured after 3 day; assay type: ADME, organism-based; conditions: in vivo, 72 h; summary of the method: as §4
Plasma [21] = experiment: AUC in healthy human plasma assessed as metabolite BAY 78-1789 AUC at 40 mg, po administered as two 20 mg immediate release tablets daily for 3 days during 10 hrs overnight fasting state measured after 3 day; assay type: ADME, organism-based; parameters: time < 10 hr, dose 40 mg, route oral; conditions: in vivo; summary of the method: as §2
Plasma [22] = experiment: Half life in healthy human plasma assessed as metabolite BAY 78-1789 Half life at 40 mg, po administered as two 20 mg immediate release tablets daily for 3 days during 10 hrs overnight fasting state measured after 3 day; assay type: ADME, organism-based; conditions: in vivo, 72 h; summary of the method: as §3
Plasma [23] = experiment: Ratio of AUC (0 to infinity) for metabolite BAY 78-1789 to AUC (0 to infinity) for compound in healthy human plasma at 40 mg, po administered as single dose for 3 days measured after 1 day; assay type: ADME, organism-based; conditions: in vivo, 24 h; summary of the method: as §1

SMILES: C[C@@H]1[C@H](O)C[C@H]2[C@@H](C)[C@H](N3CCS(=O)(=O)CC3)O[C@@H]3O[C@]4(C)CC[C@@H]1[C@]32OO4
- Ratio (Plasma [1]): 0.65
- AUC (Plasma [2]): 95.9 ng·h/mL
- AUC (Plasma [3]): 165.1 ng·h/mL
- Cmax (Plasma [4]): 22.5 ng/mL
- t1/2 (Plasma [5]): 1.52 h
- Tmax (Plasma [6]): 2 h
- Cmax (Plasma [7]): 74.3 ng/mL
- t1/2 (Plasma [8]): 1.59 h
- Cmax (Plasma [9]): 38.2 ng/mL
- Tmax (Plasma [10]): 2.5 h
- Tmax (Plasma [11]): 2 h
- Ratio (Plasma [12]): 0.52
- t1/2 (Plasma [13]): 1.86 h
- IC50 (Plasmodium falciparum): 2.3 ng/mL (≈ 5.51 nM)
- t1/2 (Plasma [14]): 1.83 h
- AUC (Plasma [15]): 213.1 ng·h/mL
- AUC (Plasma [16]): 294.8 ng·h/mL
- Cmax (Plasma [17]): 27.8 ng/mL
- Cmax (Plasma [18]): 51.9 ng/mL
- Ratio (Plasma [19]): 0.47
- Tmax (Plasma [20]): 2.5 h
- AUC (Plasma [21]): 84.9 ng·h/mL
- t1/2 (Plasma [22]): 1.69 h
- Ratio (Plasma [23]): 0.54
